Assay results from different studies.
Each line is one published result; the experiments were not run side by side. Values after ≈ are worked out from the molar mass of the structure shown.
Organism: Mycobacterium tuberculosis variant bovis BCG
Read-out: microbial growth

| Compound | strain | time | quantity | result |
| --- | --- | --- | --- | --- |
| C=CC(c1ccc(-c2ccc(OC)c(C)c2)cc1)n1ccnc1 (stereo not drawn) | BCG | – | MIC50 | 17.3 µM (≈ 5.27 µg/mL) |
| COc1ccc(C=CC(=O)c2ccc([N+](=O)[O-])cc2)cc1OC | BCG | 7 days | MIC | 200 µg/mL |
| C=CC(c1ccc(-c2ccc(C#N)cc2)cc1)n1ccnc1 (stereo not drawn) | BCG | – | MIC50 | 9.2 µM (≈ 2.63 µg/mL) |
| COc1ccc(C=CC(=O)c2ccc(Br)cc2)cc1OC | BCG | 7 days | MIC | 12.5 µg/mL |
| c1ccc(COc2ccc(CNCc3ccncc3)cc2)cc1 | ATCC35734 BCG | – | MIC | > 62.5 µM |
| COc1ccc(C=CC(=O)c2ccc(Cl)cc2)cc1OC | BCG | 7 days | MIC | 200 µg/mL |
| NNC(=O)c1ccncc1 | ATCC35734 BCG | – | MIC | ≤ 0.25 µM |
| C=CC(c1ccc(-c2ccc(O)c(Cl)c2)cc1)n1ccnc1 (stereo not drawn) | BCG | – | MIC50 | 49.9 µM (≈ 15.5 µg/mL) |
| COc1ccc(C(=O)C=Cc2ccc(OC)c(OC)c2)cc1 | BCG | 7 days | MIC | 50 µg/mL |
| Nc1nccnc1C(=O)O | ATCC35734 BCG | 5 days | IC50 | 800 µM |
| C=CC(c1ccc(-c2ccc(OC)c(OC)c2)cc1)n1ccnc1 (stereo not drawn) | BCG | – | MIC50 | > 100 µM |
| Fc1ccc(COc2ccc(CNCc3ccccc3)cc2)cc1 | ATCC35734 BCG | – | MIC | > 62.5 µM |
| COc1ccc(C=CC(=O)c2ccccc2C)cc1OC | BCG | 7 days | MIC | 50 µg/mL |
| C=CC(c1ccc(-c2ccc3cc(OC)ccc3c2)cc1)n1ccnc1 (stereo not drawn) | BCG | – | MIC50 | 9.7 µM (≈ 3.3 µg/mL) |
| Fc1ccc(COc2cccc(CNCc3cccnc3)c2)cc1 | ATCC35734 BCG | – | MIC | > 62.5 µM |
